Reference: ChEMBL document CHEMBL3865813, “Neolignans from the Arils of Myristica fragrans as Potent Antagonists of CC Chemokine Receptor 3” (J Nat Prod, 2016)
The source made the active and inactive calls. No cut-off for these calls is given here.

molecular target: T1, C-C chemokine receptor type 3 (Homo sapiens) (UniProt P51677); test: Antagonist activity at human EGFP-fused CCR3 expressed in mouse L1.2 cells assessed as inhibition of CCL11-induced chemotaxis at 1 uM measured after 1.5 hrs by PicoGreen dsDNA reagent-based assay; type: cell-based; conditions: not given
T1 sequence (whole entry): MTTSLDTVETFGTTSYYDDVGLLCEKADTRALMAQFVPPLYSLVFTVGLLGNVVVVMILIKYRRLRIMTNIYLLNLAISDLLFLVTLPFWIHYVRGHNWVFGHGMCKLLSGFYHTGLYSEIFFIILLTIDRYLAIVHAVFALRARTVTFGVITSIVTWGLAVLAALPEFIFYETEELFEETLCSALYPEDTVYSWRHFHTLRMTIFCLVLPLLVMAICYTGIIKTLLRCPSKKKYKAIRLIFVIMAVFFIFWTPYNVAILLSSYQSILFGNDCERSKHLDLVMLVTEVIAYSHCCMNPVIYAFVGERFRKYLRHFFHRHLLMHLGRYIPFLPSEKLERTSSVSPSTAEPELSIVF
Summary of the method: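 Human CCR3 was stably expressed in mouse pre-B L1.2 cells by a retroviral pMX-IRES-EGFP vector, and EGFP+ cells were sorted. Test sample was at 1 μM (DMSO, 0.5% final) with 10 nM CCL11 in lower wells (phenol red-free RPMI/BSA). Cells at 8 × 10^6/mL crossed a 5 μm filter for 1.5 h at 37 °C. Migrated cells were lysed (0.1% Triton X-100) and quantified with PicoGreen. Three experiments, Dunnett's test vs control.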

Compound | inhibition
COc1cc([C@H]2Oc3c(OC)cc(/C=C/C=O)cc3[C@@H]2C)ccc1O | Active
C=CCc1cc(OC)c(O[C@H](C)[C@@H](O)c2ccc3c(c2)OCO3)c(OC)c1 | Active
COc1cc([C@H]2O[C@@H](c3ccc(O)c(OC)c3)[C@@H](C)[C@@H]2C)ccc1O | Active
C=CCc1cc(OC)c2c(c1)OCO2 | Active
C=CCc1cc(OC)c(O[C@H](C)Cc2ccc3c(c2)OCO3)c(OC)c1 | Active
C/C=C/c1cc(OC)c2c(c1)[C@@H](C)[C@H](c1cc(OC)c(O)c(OC)c1)O2 | Active
C=CCc1cc(OC)c(O[C@@H](C)[C@H](OC(C)=O)c2ccc(OC)c(OC)c2)c(OC)c1 | Active
C=CCc1cc(OC)c(O[C@H](C)[C@@H](O)c2cc(OC)c(O)c(OC)c2)c(OC)c1 | Active
C/C=C/c1cc(OC)c2c(c1)[C@@H](C)[C@H](c1ccc(O)c(OC)c1)O2 | Active
COc1cc([C@H]2O[C@@H](c3ccc(O)c(OC)c3)[C@H](C)[C@@H]2C)ccc1O | Active

organism: Mus musculus; test: Cytotoxicity against mouse L1.2 cells at 1.5 uM; type: toxicity, cell-based; conditions: l1.2, 1.5 µM

Compound | Activity
C=CCc1cc(OC)c(O[C@H](C)[C@@H](O)c2cc(OC)c(O)c(OC)c2)c(OC)c1 | Non-Toxic
